Source: ChEMBL document CHEMBL1141940, “N-[(3S)-1-benzylpyrrolidin-3-yl]-(2-thienyl)benzamides: human dopamine D4 ligands with high affinity for the 5-HT2A receptor” (Bioorg Med Chem Lett, 2005)

What was measured:
D(4) dopamine receptor = target: T1, D(4) dopamine receptor (Homo sapiens, UniProt P21917); experiment: Displacement of [3H]spiperone from cloned human dopamine D4.2 receptor in […] cells; format: cell-based
T1 sequence (P21917 whole entry): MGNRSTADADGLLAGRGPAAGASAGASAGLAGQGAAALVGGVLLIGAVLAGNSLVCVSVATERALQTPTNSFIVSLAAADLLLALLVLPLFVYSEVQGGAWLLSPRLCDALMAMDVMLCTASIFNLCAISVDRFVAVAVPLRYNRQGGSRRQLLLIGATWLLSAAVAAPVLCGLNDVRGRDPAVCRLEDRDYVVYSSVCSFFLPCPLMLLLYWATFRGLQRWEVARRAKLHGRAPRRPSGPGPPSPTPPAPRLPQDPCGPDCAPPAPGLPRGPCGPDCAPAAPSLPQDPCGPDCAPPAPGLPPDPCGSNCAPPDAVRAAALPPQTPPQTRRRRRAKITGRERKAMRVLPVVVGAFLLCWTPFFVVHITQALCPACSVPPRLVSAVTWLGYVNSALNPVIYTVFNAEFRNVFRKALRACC
Procedure, shortened: (§1)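 […] cells stably transfected with cloned receptor: hD4 (D4.2 subtype) with [3H]spiperone, h5-HT2A with [3H]ketanserin. Non-specific binding was defined with methysergide. Ki came from Cheng–Prusoff conversion and is the mean of at least two independent determinations ± SEM.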

[1] = target: T2, 5-hydroxytryptamine receptor 2A (Homo sapiens, UniProt P28223); experiment: Displacement of [3H]ketanserin from cloned human 5HT2A receptor in […] cells; format: cell-based; procedure, shortened: as §1
T2 sequence (P28223 whole entry): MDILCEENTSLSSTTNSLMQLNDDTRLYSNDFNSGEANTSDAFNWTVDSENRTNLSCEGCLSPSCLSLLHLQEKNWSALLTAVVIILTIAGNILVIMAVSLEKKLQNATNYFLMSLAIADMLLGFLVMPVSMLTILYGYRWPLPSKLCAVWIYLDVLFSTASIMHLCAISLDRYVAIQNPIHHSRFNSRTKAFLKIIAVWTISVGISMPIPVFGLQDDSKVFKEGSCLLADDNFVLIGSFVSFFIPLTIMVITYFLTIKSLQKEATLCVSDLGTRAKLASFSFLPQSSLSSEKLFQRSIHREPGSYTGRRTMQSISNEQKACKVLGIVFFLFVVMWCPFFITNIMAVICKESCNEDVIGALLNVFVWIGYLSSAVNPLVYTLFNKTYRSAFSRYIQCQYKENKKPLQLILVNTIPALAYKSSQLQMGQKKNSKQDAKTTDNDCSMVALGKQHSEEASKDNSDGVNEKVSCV

[2] = target: T3, Adrenergic receptor alpha-1 (Rattus norvegicus, UniProt P15823+P23944+P43140); experiment: Displacement of 7-methoxy-[3H]prazosin from adrenergic alpha-1 receptor in rat frontal cortex tissue; format: tissue-based
T3 sequence (P15823 whole entry): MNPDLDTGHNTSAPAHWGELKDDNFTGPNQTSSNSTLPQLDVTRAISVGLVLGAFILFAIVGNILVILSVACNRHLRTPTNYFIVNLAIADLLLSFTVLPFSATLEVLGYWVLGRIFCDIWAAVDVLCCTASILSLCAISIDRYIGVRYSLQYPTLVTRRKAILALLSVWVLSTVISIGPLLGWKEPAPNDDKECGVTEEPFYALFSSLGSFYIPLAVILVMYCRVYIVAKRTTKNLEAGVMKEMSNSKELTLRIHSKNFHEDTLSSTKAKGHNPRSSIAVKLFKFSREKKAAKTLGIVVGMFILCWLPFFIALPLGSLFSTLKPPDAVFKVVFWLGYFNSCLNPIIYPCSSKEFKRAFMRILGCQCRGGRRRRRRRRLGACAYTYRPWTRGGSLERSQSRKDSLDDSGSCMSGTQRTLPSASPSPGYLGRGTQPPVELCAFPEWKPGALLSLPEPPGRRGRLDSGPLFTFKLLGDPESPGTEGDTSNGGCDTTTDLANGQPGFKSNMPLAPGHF
T3 sequence (P23944 whole entry): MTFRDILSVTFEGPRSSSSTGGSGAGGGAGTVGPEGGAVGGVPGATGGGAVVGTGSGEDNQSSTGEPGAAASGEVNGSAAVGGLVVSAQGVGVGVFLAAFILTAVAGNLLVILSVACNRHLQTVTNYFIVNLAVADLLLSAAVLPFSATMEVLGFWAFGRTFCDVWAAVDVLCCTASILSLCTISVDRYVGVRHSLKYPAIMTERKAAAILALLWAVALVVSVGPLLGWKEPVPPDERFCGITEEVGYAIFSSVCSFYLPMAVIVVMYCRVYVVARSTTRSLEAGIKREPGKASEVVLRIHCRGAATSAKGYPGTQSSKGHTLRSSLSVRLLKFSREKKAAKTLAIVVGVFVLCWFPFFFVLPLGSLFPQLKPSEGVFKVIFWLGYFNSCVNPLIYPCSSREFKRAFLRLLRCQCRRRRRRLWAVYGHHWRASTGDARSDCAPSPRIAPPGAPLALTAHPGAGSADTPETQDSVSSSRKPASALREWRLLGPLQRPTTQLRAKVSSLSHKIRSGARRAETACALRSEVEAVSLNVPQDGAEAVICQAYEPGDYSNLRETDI
T3 sequence (P43140 whole entry): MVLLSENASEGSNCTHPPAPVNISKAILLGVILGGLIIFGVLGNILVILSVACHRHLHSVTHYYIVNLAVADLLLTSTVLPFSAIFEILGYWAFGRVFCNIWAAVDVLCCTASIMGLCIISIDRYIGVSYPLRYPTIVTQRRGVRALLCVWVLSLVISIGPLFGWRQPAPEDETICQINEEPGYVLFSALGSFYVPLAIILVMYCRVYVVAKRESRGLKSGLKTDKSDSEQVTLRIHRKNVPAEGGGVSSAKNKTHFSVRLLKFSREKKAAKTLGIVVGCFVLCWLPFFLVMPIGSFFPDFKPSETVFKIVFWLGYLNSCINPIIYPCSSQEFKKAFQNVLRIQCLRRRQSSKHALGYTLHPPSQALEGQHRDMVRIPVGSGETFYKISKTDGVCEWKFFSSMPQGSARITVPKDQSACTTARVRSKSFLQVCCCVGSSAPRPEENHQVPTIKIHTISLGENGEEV
Procedure, shortened: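 Rat frontal cortex tissue as receptor source, with 7-methoxy-[3H]prazosin as radioligand. Non-specific binding was defined with […]. Ki was obtained by Cheng–Prusoff transformation and reported as the mean of at least two independent determinations ± SEM.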

D(2) dopamine receptor [3] = target: T4, D(2) dopamine receptor (Homo sapiens, UniProt P14416); experiment: Displacement of [3H]spiperone from human dopamine D2(short) receptor in rat pituitary GH4C1 cells; format: cell-based, Pituitary gland cell
T4 sequence (P14416 whole entry, canonical isoform): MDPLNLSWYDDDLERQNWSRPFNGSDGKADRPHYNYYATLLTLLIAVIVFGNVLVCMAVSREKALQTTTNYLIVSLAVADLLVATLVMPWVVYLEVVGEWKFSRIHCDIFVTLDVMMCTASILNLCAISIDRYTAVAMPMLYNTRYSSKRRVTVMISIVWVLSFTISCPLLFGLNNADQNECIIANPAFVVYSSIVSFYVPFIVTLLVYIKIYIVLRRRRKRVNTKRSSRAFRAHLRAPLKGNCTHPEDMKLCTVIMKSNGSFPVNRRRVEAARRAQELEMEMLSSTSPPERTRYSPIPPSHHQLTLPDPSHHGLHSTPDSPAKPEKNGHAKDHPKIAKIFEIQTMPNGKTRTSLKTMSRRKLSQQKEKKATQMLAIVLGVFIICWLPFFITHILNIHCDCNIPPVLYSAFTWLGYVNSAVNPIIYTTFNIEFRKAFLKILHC
Procedure, shortened: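 Rat pituitary GH4C1 cells stably expressing cloned hD2 (short isoform), with [3H]spiperone displacement. Non-specific binding was defined with […]. Ki was calculated by Cheng–Prusoff transformation.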

D(2) dopamine receptor [4] = target: T4, D(2) dopamine receptor; experiment: Inhibitory activity against human dopamine D2(short) receptor in rat pituitary GH4C1 cells at 100 nM; format: cell-based; settings: Pituitary gland cell
[5] = target: T5, Adrenergic receptor alpha-1 (Rattus norvegicus) (UniProt P15823+P23944+P43140); experiment: Inhibitory activity against adrenergic alpha-1 receptor in rat frontal cortex tissue at 1 uM; format: tissue-based
[6] = target: T2, 5-hydroxytryptamine receptor 2A; experiment: Inhibitory activity against cloned human 5HT2A receptor in […] cells at 100 nM; format: cell-based
[7] = target: T5, Adrenergic receptor alpha-1 (Rattus norvegicus); experiment: Inhibitory activity against adrenergic alpha1 receptor in rat frontal cortex tissue at 100 nM; format: tissue-based

Structure (SMILES) | Ki (D(4) dopamine receptor) [nM] | Ki [1] [nM] | Ki [2] [nM] | Ki (D(2) dopamine receptor [3]) [nM] | inhibition (D(2) dopamine receptor [4]) [%] | inhibition [5] [%] | inhibition [6] [%] | inhibition [7] [%]
O=C(N[C@H]1CCN(Cc2ccc(Cl)c(Cl)c2)C1)c1ccc(-c2cccs2)cc1 | 15 | 22 | 5000 | 29000 |  |  |  | 
O=C(N[C@H]1CCN(Cc2ccc(OC(F)(F)F)cc2)C1)c1cccc(-c2cccs2)c1 | 52 | 5600 | 1200 | 500 |  |  |  | 
O=C(N[C@H]1CCN(Cc2ccc(OC(F)(F)F)cc2)C1)c1ccc(-c2cccs2)cc1 | 78 | 140 | 16000 |  | 7 |  |  | 
O=C(N[C@H]1CCN(Cc2ccc(C(F)(F)F)cc2)C1)c1ccc(-c2cccs2)cc1 | 14 | 130 |  |  | 7 | 2 |  | 
O=C(N[C@H]1CCN(Cc2ccc(Cl)cc2)C1)c1cccc(-c2cccs2)c1 | 16 | 1100 | 220 | 230 |  |  |  | 
Cc1ccc(CN2CC[C@H](NC(=O)c3cccc(-c4cccs4)c3)C2)cc1 | 4 | 610 | 80 | 60 |  |  |  | 
O=C(N[C@H]1CCN(Cc2ccc(F)c(F)c2)C1)c1ccc(-c2cccs2)cc1 | 14 | 16 | 10000 | 18000 |  |  |  | 
O=C(N[C@H]1CCN(Cc2ccc(C(F)(F)F)cc2)C1)c1cccc(-c2cccs2)c1 | 21 | 740 | 360 | 1300 |  |  |  | 
O=C(N[C@H]1CCN(Cc2ccc3c(c2)OCO3)C1)c1ccc(-c2cccs2)cc1 | 7 |  | 400 | 1800 |  |  | 89 | 
O=C(N[C@H]1CCN(Cc2cccc(C(F)(F)F)c2)C1)c1ccc(-c2cccs2)cc1 | 22 |  |  |  | 0 |  | 76 | 0

Next, values leading:

Ki (D(4) dopamine receptor) [nM] | Ki [1] [nM] | Ki [2] [nM] | Ki (D(2) dopamine receptor [3]) [nM] | inhibition (D(2) dopamine receptor [4]) [%] | inhibition [5] [%] | inhibition [6] [%] | inhibition [7] [%] | Structure (SMILES)
33 |  | 6900 | 38000 |  |  | 89 |  | O=C(N[C@H]1CCN(Cc2ccccc2F)C1)c1ccc(-c2cccs2)cc1
5 | 14 | 420 | 1500 |  |  |  |  | O=C(N[C@H]1CCN(Cc2ccc(F)cc2)C1)c1ccc(-c2cccs2)cc1
 | 460 |  |  |  |  |  |  | O=C(N[C@H]1CCN(Cc2ccccc2)C1)c1cccc(-c2cccs2)c1
14 | 22 | 920 | 4460 |  |  |  |  | COc1cccc(CN2CC[C@H](NC(=O)c3ccc(-c4cccs4)cc3)C2)c1
 | 1.8 |  |  |  |  |  |  | O=C(N[C@H]1CCN(Cc2ccccc2)C1)c1ccc(-c2cccs2)cc1
